ChEMBL document CHEMBL3603811, “Design, chemical synthesis and biological evaluation of 3-spiromorpholinone/3-spirocarbamate androsterone derivatives as inhibitors of 17β-hydroxysteroid dehydrogenase type 3” (Bioorg Med Chem, 2015)
pIC50: −log10 of the molar value.

Assays:
[1] = molecular target: T1, 17-beta-hydroxysteroid dehydrogenase type 3 (Rattus norvegicus, UniProt O54939); assay: Inhibition of 17beta-HSD3 in rat testes microsomes using [14C]-4-androstene-3,17-dione as substrate after 2 hrs; design: species or system Testis
T1 sequence (O54939 whole entry): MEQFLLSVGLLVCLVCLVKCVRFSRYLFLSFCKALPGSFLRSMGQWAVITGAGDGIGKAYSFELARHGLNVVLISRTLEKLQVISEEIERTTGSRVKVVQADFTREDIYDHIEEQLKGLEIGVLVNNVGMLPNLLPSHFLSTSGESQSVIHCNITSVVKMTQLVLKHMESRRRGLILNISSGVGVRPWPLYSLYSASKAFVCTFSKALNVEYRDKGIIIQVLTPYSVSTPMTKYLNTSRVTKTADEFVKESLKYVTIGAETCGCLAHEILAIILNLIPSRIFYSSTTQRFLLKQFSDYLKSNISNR
How it was run: (§1)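 Rat testis microsomes: homogenate in phosphate/sucrose/EDTA buffer pH 7.5 with protease inhibitors, spun 12,500g, then pellet from 100,000g, at 4 °C. Reaction 2 h at 37 °C in 50 mM sodium phosphate pH 7.4, 20% glycerol, 1 mM EDTA, with NADPH and [14C]-Δ4-dione (50 nM). Inhibitor in DMSO. [14C]-T and substrate identified against reference steroids and quantified. Percent transformation and percent inhibition calculated.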

[2] = molecular target: T2, 17-beta-hydroxysteroid dehydrogenase type 3 (Rattus norvegicus) (UniProt O54939); assay: Inhibition of 17beta-HSD3 in rat testes microsomes using [14C]-4-androstene-3,17-dione as substrate measured based on 33% of initial enzyme transformation at 10 uM after 2 hrs; conditions: Testis; how it was run: as §1
T2 sequence (whole entry): T1 sequence (O54939 whole entry)

[3] = molecular target: T2, 17-beta-hydroxysteroid dehydrogenase type 3 (Rattus norvegicus); assay: Inhibition of 17beta-HSD3 in rat testes microsomes using [14C]-4-androstene-3,17-dione as substrate measured based on 33% of initial enzyme transformation at 0.1 uM after 2 hrs; conditions: Testis; how it was run: as §1
LAPC4 [4] = assay: Androgenic activity in human LAPC4 cells expressing androgen receptor assessed as induction of cell proliferation at 0.1 uM after 3 days by MTS assay relative to control; assay type: functional
How it was run: (§2)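 LAPC-4 (AR+) cells in RPMI-1640 with 5% dextran-coated charcoal-treated FBS to remove hormones. Triplicate cultures of 10,000 cells preincubated 24 h at 37 °C, 5% CO2. Compounds from 10^-2 M DMSO stock, diluted in medium, added for 3 days (final DMSO 0.05%; vehicle controls). Growth read by MTS. Androgenicity = % proliferation minus basal set at 100%.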

[5] = molecular target: T2, 17-beta-hydroxysteroid dehydrogenase type 3 (Rattus norvegicus); assay: Inhibition of 17beta-HSD3 in rat testes microsomes using [14C]-4-androstene-3,17-dione as substrate measured based on 33% of initial enzyme transformation at 1 uM after 2 hrs; conditions: Testis; how it was run: as §1
LAPC4 [6] = assay: Androgenic activity in human LAPC4 cells expressing androgen receptor assessed as induction of cell proliferation at 1 uM after 3 days by MTS assay relative to control; assay type: functional; how it was run: as §2
[7] = molecular target: T3, 17-beta-hydroxysteroid dehydrogenase type 3 (Homo sapiens) (UniProt P37058); conditions: LNCaP, 0.5 uM
T3 sequence (whole entry): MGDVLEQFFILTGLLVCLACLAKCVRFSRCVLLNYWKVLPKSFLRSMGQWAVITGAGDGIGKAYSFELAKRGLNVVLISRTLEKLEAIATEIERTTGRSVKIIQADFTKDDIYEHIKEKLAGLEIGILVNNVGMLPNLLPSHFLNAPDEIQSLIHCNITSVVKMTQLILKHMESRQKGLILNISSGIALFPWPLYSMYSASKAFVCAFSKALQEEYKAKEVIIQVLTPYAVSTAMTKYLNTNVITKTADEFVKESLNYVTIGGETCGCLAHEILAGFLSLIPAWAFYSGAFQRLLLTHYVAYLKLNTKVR

[8] = molecular target: T2, 17-beta-hydroxysteroid dehydrogenase type 3 (Rattus norvegicus); assay: Inhibition of 17beta-HSD3 in rat testes microsomes using [14C]-4-androstene-3,17-dione as substrate measured based on 18% of initial enzyme transformation at 0.01 uM after 2 hrs; conditions: Testis; how it was run: as §1
[9] = molecular target: T2, 17-beta-hydroxysteroid dehydrogenase type 3 (Rattus norvegicus); assay: Inhibition of 17beta-HSD3 in rat testes microsomes using [14C]-4-androstene-3,17-dione as substrate measured based on 18% of initial enzyme transformation at 0.1 uM after 2 hrs; conditions: Testis; how it was run: as §1
[10] = molecular target: T2, 17-beta-hydroxysteroid dehydrogenase type 3 (Rattus norvegicus); assay: Inhibition of 17beta-HSD3 in rat testes microsomes using [14C]-4-androstene-3,17-dione as substrate measured based on 4% of initial enzyme transformation at 10 uM after 2 hrs; conditions: Testis; how it was run: as §1
[11] = molecular target: T2, 17-beta-hydroxysteroid dehydrogenase type 3 (Rattus norvegicus); assay: Inhibition of 17beta-HSD3 in rat testes microsomes using [14C]-4-androstene-3,17-dione as substrate measured based on 4% of initial enzyme transformation at 1 uM after 2 hrs; conditions: Testis; how it was run: as §1
[12] = molecular target: T2, 17-beta-hydroxysteroid dehydrogenase type 3 (Rattus norvegicus); assay: Inhibition of 17beta-HSD3 in rat testes microsomes using [14C]-4-androstene-3,17-dione as substrate measured based on 18% of initial enzyme transformation at 1 uM after 2 hrs; conditions: Testis; how it was run: as §1
[13] = molecular target: T3, 17-beta-hydroxysteroid dehydrogenase type 3 (Homo sapiens); assay: Inhibition of 17beta-HSD3 (unknown origin) expressed in human LNCaP cells using [14C]-4-androstene-3,17-dione as substrate at 1 uM after 3 hrs; assay type: cell-based
How it was run: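 LNCaP cells stably transfected with 17β-HSD3, kept under hygromycin, which was omitted during assay. 15,000 cells/well grown 3 days in protocol medium, then given 15 nM [14C]-4-androstene-3,17-dione plus inhibitor in DMSO (final 0.05%) for 3 h. Steroids extracted from medium, separated by TLC and quantified. Percent inhibition of T formation calculated.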

[14] = molecular target: T2, 17-beta-hydroxysteroid dehydrogenase type 3 (Rattus norvegicus); assay: Ratio of delta4-dione IC50 to compound IC50 for 17beta-HSD3 in rat testes microsomes; conditions: Testis

SMILES | pIC50 [1] | inhibition [2] | inhibition [3] | Activity (LAPC4 [4]) | inhibition [5] | Activity (LAPC4 [6]) | inhibition [7] | inhibition [8] | inhibition [9] | inhibition [10] | inhibition [11] | inhibition [12] | inhibition [13] | Ratio IC50 [14]
C[C@]12CCC(=O)C=C1CC[C@@H]1[C@@H]2CC[C@]2(C)C(=O)CC[C@@H]12 [ANDROSTENEDIONE] | 6.77 | – | – | – | – | – | – | – | – | – | – | – | – | –
C[C@]12CC[C@@H](O)C[C@@H]1CC[C@@H]1[C@@H]2CC[C@]2(C)C(=O)CC[C@@H]12 [ANDROSTERONE] | 7.05 | – | – | – | – | – | – | – | – | – | – | – | – | –
C[C@]12CC[C@@]3(C[C@@H]1CC[C@@H]1[C@@H]2CC[C@]2(C)C(=O)CC[C@@H]12)CN(CCc1ccccc1)CC(=O)O3 | – | 95.2% | 78.5% | 48.9% | 92.2% | 79.7% | – | – | – | – | – | – | – | –
O=C1OC2(CCCCC2)CN(Cc2ccccc2)[C@H]1Cc1ccccc1 | – | 29.2% | – | – | – | – | – | – | – | – | – | – | – | –
C[C@]12CC[C@@]3(C[C@@H]1CC[C@@H]1[C@@H]2CC[C@]2(C)C(=O)CC[C@@H]12)CN(Cc1ccc(C(F)(F)F)cc1)CC(=O)O3 | – | 91.2% | 83.4% | 12.3% | 94% | 31.7% | – | – | – | – | – | – | – | –
C[C@]12CC[C@@]3(C[C@@H]1CC[C@@H]1[C@@H]2CC[C@]2(C)C(=O)CC[C@@H]12)CN(Cc1ccc(OC(F)(F)F)cc1)CC(=O)O3 | – | 95.7% | 79% | 45.9% | 93.8% | 74.9% | – | – | – | – | – | – | – | –
C[C@@H]1CN(S(=O)(=O)c2ccccc2C(F)(F)F)[C@@H](C)CN1C[C@@]1(O)CC[C@@]2(C)[C@@H](CC[C@@H]3[C@@H]2CC[C@]2(C)C(=O)CC[C@@H]32)C1 | 7.89 | 94% | 89.4% | 0% | 94.4% | 0% | 100% | 32.4% | 43.7% | 97.1% | 96.4% | – | – | –
C[C@]12CC[C@@]3(C[C@@H]1CC[C@@H]1[C@@H]2CC[C@]2(C)C(=O)CC[C@@H]12)CN(Cc1ccc(Br)cc1)CC(=O)O3 | – | 91.6% | 79.1% | 21.8% | 92.9% | 45.7% | – | – | – | – | – | – | – | –
C[C@]12CC[C@@]3(C[C@@H]1CC[C@@H]1[C@@H]2CC[C@]2(C)C(=O)CC[C@@H]12)CN(CCc1ccc(C(F)(F)F)cc1)CC(=O)O3 | – | 93.3% | 70.7% | 40.2% | 92.1% | 76.1% | – | – | – | – | – | – | – | –
O=C1OC2(CCCCC2)CN[C@H]1Cc1ccccc1 | – | 20.6% | – | – | – | – | – | – | – | – | – | – | – | –
C[C@]12CC[C@@]3(C[C@@H]1CC[C@@H]1[C@@H]2CC[C@]2(C)C(=O)CC[C@@H]12)CN(CCCCc1ccccc1)CC(=O)O3 | – | 91.3% | 79.9% | 5.3% | 91.1% | 19.2% | – | – | – | – | – | – | – | –
C[C@]12CC[C@@]3(C[C@@H]1CC[C@@H]1[C@@H]2CC[C@]2(C)C(=O)CC[C@@H]12)CN(C(=O)c1ccc(C(F)(F)F)cc1)CC(=O)O3 | 7.06 | – | – | 0% | – | 0% | – | 24.3% | 45.4% | – | – | 87.1% | 40% | 2
C[C@]12CC[C@@]3(C[C@@H]1CC[C@@H]1[C@@H]2CC[C@]2(C)C(=O)CC[C@@H]12)CN(Cc1ccc(OCc2ccccc2)cc1)CC(=O)O3 | – | 93.4% | 80.4% | 0% | 90.8% | 16.7% | – | – | – | – | – | – | – | –
C[C@]12CC[C@@]3(C[C@@H]1CC[C@@H]1[C@@H]2CC[C@]2(C)C(=O)CC[C@@H]12)CN(Cc1ccc(-c2ccccc2)cc1)CC(=O)O3 | – | 95.2% | 81.9% | 47.7% | 93.1% | 55.1% | – | – | – | – | – | – | – | –
C[C@]12CC[C@@]3(C[C@@H]1CC[C@@H]1[C@@H]2CC[C@]2(C)C(=O)CC[C@@H]12)CN(S(=O)(=O)c1ccc(C(F)(F)F)cc1)CC(=O)O3 | 7.55 | – | – | 0% | – | 0% | – | 32.9% | 48.6% | – | – | 85.1% | 10% | 6
C[C@]12CC[C@@]3(C[C@@H]1CC[C@@H]1[C@@H]2CC[C@]2(C)C(=O)CC[C@@H]12)CN(Cc1ccccc1)CC(=O)O3 | – | 94.3% | 80.8% | 8.1% | 91.6% | 30.5% | – | 27.2% | 56% | 95.2% | 90.9% | 89.2% | – | –
C[C@]12CC[C@@]3(C[C@@H]1CC[C@@H]1[C@@H]2CC[C@]2(C)C(=O)CC[C@@H]12)CN(CCCc1ccccc1)CC(=O)O3 | – | 92.3% | 74.9% | 64.9% | 90.5% | 55.5% | – | – | – | – | – | – | – | –
COC(=O)[C@@H](CC(C)C)N1C[C@]2(CC[C@@]3(C)[C@@H](CC[C@@H]4[C@@H]3CC[C@]3(C)C(=O)CC[C@@H]43)C2)OC1=O | – | – | – | 1.5% | – | 21.9% | – | – | 55.4% | 67.8% | 76.9% | 73.6% | – | –
